ChEMBL document CHEMBL3286166, “Structure-activity relationships of the truncated norzoanthamines exhibiting collagen protection toward anti-osteoporotic activity” (Bioorg Med Chem, 2014)

Organism: Rattus norvegicus
Assay: Binding affinity to rat tail type 1 collagen assessed as collagen protection activity against Clostridium histolyticum collagenase-mediated digestion at 10 uM after 180 mins by Sirius red dye based microplate reader analysis relative to norzoanthamine
Procedure, shortened: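 Acid-solubilized rat tail type I collagen diluted to 1.11 mg/mL in 50 mM Tris (pH 7.4) with 100 mM NaCl and 5 mM CaCl₂. Compound in the same buffer added, 5 min at 37 °C. Digestion started with 2 mg/mL Clostridium histolyticum collagenase at 37 °C. Aliquots at 30–180 min stained with Sirius red, 30 min room temperature, then centrifuged. Remaining collagen at 180 min normalized to norzoanthamine; buffer-only negative control; up to five samples per test.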

Activity [%]	Structure (SMILES)
65	C[C@H]1C[C@@H]2CN(Cc3ccc4ccccc4c3)[C@H](C1)O2
5	COC(=O)C[C@@]1(C)[C@H]2C(=O)C[C@@H]3C(=O)C=C(C)C[C@H]3[C@]2(C)C=C2N3C[C@H]4C[C@H](C)C[C@]3(CC[C@]21C)O4
17	CCCCN1CCC[C@@]2(C)[C@]3(C)CCC[C@]12OC(=O)C3
11	C[C@@]12CCC[C@]3(OC(=O)C1)N(Cc1ccccc1)CCC[C@@]23C
100	C[C@H]1C[C@@H]2CN3[C@](CC[C@@]4(C)[C@]5(C)CCC[C@]34OC(=O)C5)(C1)O2
20	C[C@H]1C[C@@H]2CN(Cc3ccc(-c4ccccc4)cc3)[C@H](C1)O2

More lines, now with the values behind:

Structure (SMILES)	Activity [%]
C[C@H]1C[C@@H]2CN3C4=CCCC[C@]4(C)CC[C@@]3(C1)O2	31
CCCCc1ccc(CN2C[C@H]3C[C@H](C)C[C@@H]2O3)cc1	45
C[C@@H]1C[C@H]2CN3[C@@](CC[C@]4(C)[C@@]5(C)CCC[C@@]34OC(=O)C5)(C1)O2	76
COCCN1CCC[C@@]2(C)[C@]3(C)CCC[C@]12OC(=O)C3	15
C[C@H]1C[C@@H]2CN(C(=O)OC(C)(C)C)[C@H](C1)O2	23
COC(=O)c1ccccc1-c1ccc(CN2C[C@H]3C[C@H](C)C[C@@H]2O3)cc1	25
C[C@H]1C[C@@H]2CN[C@H](C1)O2	31
C[C@H]1C[C@@H]2CN(Cc3ccccc3)[C@H](C1)O2	47
COC(=O)c1cccc(CN2C[C@H]3C[C@H](C)C[C@@H]2O3)c1	25
